In brackets after ≈: the same amount, converted by molar mass.
What was measured:
Assay type in all cases: functional
Staphylococcus aureus [1] = assay: Antibacterial activity against Staphylococcus aureus CCM 4516/08 after 24 hrs by broth microdilution method; settings: CCM 4516/08, 24 h
Outline: (§1)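 Microdilution broth method modified from M07-A07, in Mueller-Hinton broth at pH 7.4 (±0.2). Compounds were dissolved in DMSO. Inoculum was made in sterile water to 0.5 McFarland (1.5 × 10⁸ CFU/mL). MIC was taken as IC₉₀, meaning ≥90% growth reduction versus the drug-free control. Growth was read visually and by absorbance at 540 nm.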

Mycobacterium kansasii [2] = assay: Antimycobacterial activity against Mycobacterium kansasii 6509/96 after 21 days; settings: 6509/96, 504 h
Outline: (§2)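 Micromethod MIC in Sula semisynthetic medium, with compounds added as DMSO solutions at […]. Incubation at 37 °C. Inocula: M. kansasii 235/80 at dilution 10⁻⁴, clinical isolate 6509/96 at 10⁻⁵.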

Staphylococcus aureus [3] = assay: Antibacterial activity against methicillin-resistant Staphylococcus aureus H 5996/08 after 24 hrs by broth microdilution method; settings: H 5996/08, 24 h; outline: as §1
[4] = tested on: Mycobacterium tuberculosis; assay: Antimycobacterial activity against Mycobacterium tuberculosis H37Rv 331/88 after 14 days; settings: H37Rv 331/88, 336 h
[5] = tested on: Staphylococcus epidermidis; assay: Antibacterial activity against methicillin-resistant Staphylococcus epidermidis H 6966/08 after 24 hrs by broth microdilution method; settings: H 6966/08, 24 h; outline: as §1
[6] = tested on: Staphylococcus epidermidis; assay: Antibacterial activity against methicillin-resistant Staphylococcus epidermidis H 6966/08 after 48 hrs by broth microdilution method; settings: H 6966/08, 48 h; outline: as §1
Staphylococcus aureus [7] = assay: Antibacterial activity against Staphylococcus aureus CCM 4516/08 after 48 hrs by broth microdilution method; settings: CCM 4516/08, 48 h
Outline: (§3)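 Broth microdilution modified from standard M07-A07 in Mueller-Hinton broth at pH 7.4 (±0.2). Compounds were dissolved in DMSO. Inoculum in sterile water was adjusted to 0.5 McFarland (1.5 × 10⁸ CFU/mL). MIC was taken as IC₉₀, i.e. ≥90% growth reduction versus control, read visually and spectrophotometrically at 540 nm.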

Mycobacterium kansasii [8] = assay: Antimycobacterial activity against Mycobacterium kansasii 235/80 after 14 days; settings: 235/80, 336 h; outline: as §2
Staphylococcus aureus [9] = assay: Antibacterial activity against methicillin-resistant Staphylococcus aureus H 5996/08 after 48 hrs by broth microdilution method; settings: H 5996/08, 48 h; outline: as §1
Mycobacterium kansasii [10] = assay: Antimycobacterial activity against Mycobacterium kansasii 6509/96 after 14 days; settings: 6509/96, 336 h; outline: as §2
[11] = tested on: Mycobacterium tuberculosis; assay: Antimycobacterial activity against Mycobacterium tuberculosis H37Rv 331/88 after 21 days; settings: H37Rv 331/88, 504 h
Outline: (§4)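 Micromethod in Sula semisynthetic medium, with compounds added as DMSO solutions over a two-fold series from 1000 down to 1. Inoculum for M. avium 330/88 was a 10⁻⁵ dilution. Plates were incubated at 37 °C and MIC was read after 14 and 21 days.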

Mycobacterium kansasii [12] = assay: Antimycobacterial activity against Mycobacterium kansasii 235/80 after 7 days; settings: 235/80, 168 h; outline: as §2
Mycobacterium avium [13] = assay: Antimycobacterial activity against isoniazid-, rifampicin-, ofloxacin-, ethambutol-resistant Mycobacterium avium 330/88 after 14 days; settings: 330/88, 336 h; outline: as §4
Mycobacterium kansasii [14] = assay: Antimycobacterial activity against Mycobacterium kansasii 235/80 after 21 days; settings: 235/80, 504 h; outline: as §2
Mycobacterium avium [15] = assay: Antimycobacterial activity against isoniazid-, rifampicin-, ofloxacin-, ethambutol-resistant Mycobacterium avium 330/88 after 21 days; settings: 330/88, 504 h; outline: as §4
Mycobacterium kansasii [16] = assay: Antimycobacterial activity against Mycobacterium kansasii 6509/96 after 7 days; settings: 6509/96, 168 h; outline: as §2
Trichosporon asahii = assay: Antifungal activity against Trichosporon asahii 1188 after 24 hrs by broth microdilution method; settings: Trichosporon asahii, 1188, 24 h
Outline: (§5)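 Microdilution broth per CLSI M27-A3 (yeasts) or M38-A2 (moulds) in RPMI 1640 with glutamine, buffered to pH 7.0 with 0.165 mol MOPS. Compounds were in DMSO. Final inoculum was 5 × 10³ ± 0.2 CFU/mL. Other conditions matched the antibacterial assay, with MIC as IC₉₀ read visually and at 540 nm. Determined twice, in duplicate.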

[17] = tested on: Trichophyton mentagrophytes; assay: Antifungal activity against Trichophyton mentagrophytes 445 after 24 hrs by broth microdilution method; settings: Trichophyton mentagrophytes, 445, 24 h
Aspergillus fumigatus = assay: Antifungal activity against Aspergillus fumigatus 231 after 24 hrs by broth microdilution method; settings: Aspergillus fumigatus, 231, 24 h; outline: as §5
Nakaseomyces glabratus = assay: Antifungal activity against Candida glabrata 20/I after 24 hrs by broth microdilution method; outline: as §5
Escherichia coli = assay: Antibacterial activity against Escherichia coli CCM 4517 after 24 hrs by broth microdilution method; settings: CCM 4517, 24 h; outline: as §3
Candida tropicalis = assay: Antifungal activity against Candida tropicalis 156 after 24 hrs by broth microdilution method; settings: Candida tropicalis, 156, 24 h; outline: as §5
Candida albicans = assay: Antifungal activity against Candida albicans ATCC 44857 after 24 hrs by broth microdilution method; settings: ATCC 44857, 24 h; outline: as §5
Lichtheimia corymbifera = assay: Antifungal activity against Absidia corymbifera 272 after 24 hrs by broth microdilution method; settings: Lichtheimia corymbifera, 272, 24 h; outline: as §5
Pichia kudriavzevii = assay: Antifungal activity against Candida krusei E58 after 24 hrs by broth microdilution method; settings: E58, 24 h; outline: as §5

O=C(Nc1ccc(S(=O)(=O)Nc2ncccn2)cc1)c1cc(Cl)ccc1O
MIC (Staphylococcus aureus [1]): 125 µM (≈ 50.6 µg/mL) | MIC (Mycobacterium kansasii [2]): 8 µM (≈ 3.24 µg/mL) | MIC (Staphylococcus aureus [3]): 31.2 µM (≈ 12.7 µg/mL) | MIC [4]: 125 µM (≈ 50.6 µg/mL) | MIC [5]: > 500 µM | MIC [6]: > 500 µM | MIC (Staphylococcus aureus [7]): 125 µM (≈ 50.6 µg/mL) | MIC (Mycobacterium kansasii [8]): 8 µM (≈ 3.24 µg/mL) | MIC (Staphylococcus aureus [9]): 31.2 µM (≈ 12.7 µg/mL) | MIC (Mycobacterium kansasii [10]): 8 µM (≈ 3.24 µg/mL) | MIC [11]: 250 µM (≈ 101 µg/mL) | MIC (Mycobacterium kansasii [12]): 4 µM (≈ 1.62 µg/mL) | MIC (Mycobacterium avium [13]): 62.5 µM (≈ 25.3 µg/mL) | MIC (Mycobacterium kansasii [14]): 16 µM (≈ 6.48 µg/mL) | MIC (Mycobacterium avium [15]): 62.5 µM (≈ 25.3 µg/mL) | MIC (Mycobacterium kansasii [16]): 4 µM (≈ 1.62 µg/mL)

NNC(=O)c1ccncc1 [ISONIAZID]
MIC (Mycobacterium kansasii [2]): 8 µM (≈ 1.1 µg/mL) | MIC [4]: 0.5 µM (≈ 0.0686 µg/mL) | MIC (Mycobacterium kansasii [8]): > 250 µM | MIC (Mycobacterium kansasii [10]): 4 µM (≈ 0.549 µg/mL) | MIC [11]: 1 µM (≈ 0.137 µg/mL) | MIC (Mycobacterium kansasii [12]): > 250 µM | MIC (Mycobacterium avium [13]): > 250 µM | MIC (Mycobacterium kansasii [14]): > 250 µM | MIC (Mycobacterium avium [15]): > 250 µM | MIC (Mycobacterium kansasii [16]): 4 µM (≈ 0.549 µg/mL)

Cc1cc(NS(=O)(=O)c2ccc(NC(=O)c3cc(Cl)ccc3O)cc2)no1
MIC (Trichosporon asahii): 500 µM (≈ 204 µg/mL) | MIC [17]: 500 µM (≈ 204 µg/mL) | MIC (Staphylococcus aureus [1]): 125 µM (≈ 51 µg/mL) | MIC (Mycobacterium kansasii [2]): 8 µM (≈ 3.26 µg/mL) | MIC (Staphylococcus aureus [3]): 15.6 µM (≈ 6.37 µg/mL) | MIC [4]: 125 µM (≈ 51 µg/mL) | MIC (Aspergillus fumigatus): 500 µM (≈ 204 µg/mL) | MIC [5]: > 500 µM | MIC [6]: > 500 µM | MIC (Nakaseomyces glabratus): 500 µM (≈ 204 µg/mL) | MIC (Staphylococcus aureus [7]): 125 µM (≈ 51 µg/mL) | MIC (Escherichia coli): 250 µM (≈ 102 µg/mL) | MIC (Mycobacterium kansasii [8]): 16 µM (≈ 6.53 µg/mL) | MIC (Staphylococcus aureus [9]): 31.2 µM (≈ 12.7 µg/mL) | MIC (Candida tropicalis): 500 µM (≈ 204 µg/mL) | MIC (Mycobacterium kansasii [10]): 8 µM (≈ 3.26 µg/mL) | MIC (Candida albicans): 500 µM (≈ 204 µg/mL) | MIC [11]: 250 µM (≈ 102 µg/mL) | MIC (Mycobacterium kansasii [12]): 8 µM (≈ 3.26 µg/mL) | MIC (Lichtheimia corymbifera): 500 µM (≈ 204 µg/mL) | MIC (Mycobacterium avium [13]): 62.5 µM (≈ 25.5 µg/mL) | MIC (Mycobacterium kansasii [14]): 16 µM (≈ 6.53 µg/mL) | MIC (Mycobacterium avium [15]): 125 µM (≈ 51 µg/mL) | MIC (Pichia kudriavzevii): 500 µM (≈ 204 µg/mL) | MIC (Mycobacterium kansasii [16]): 8 µM (≈ 3.26 µg/mL)

Cc1cc(C)nc(NS(=O)(=O)c2ccc(N)cc2)n1 [SULFAMETHAZINE]
MIC (Staphylococcus aureus [1]): 500 µM (≈ 139 µg/mL) | MIC (Mycobacterium kansasii [2]): 32 µM (≈ 8.91 µg/mL) | MIC (Staphylococcus aureus [3]): 500 µM (≈ 139 µg/mL) | MIC [4]: 62.5 µM (≈ 17.4 µg/mL) | MIC [5]: > 500 µM | MIC [6]: > 500 µM | MIC (Staphylococcus aureus [7]): > 500 µM | MIC (Mycobacterium kansasii [8]): 32 µM (≈ 8.91 µg/mL) | MIC (Staphylococcus aureus [9]): > 500 µM | MIC (Mycobacterium kansasii [10]): 16 µM (≈ 4.45 µg/mL) | MIC [11]: 125 µM (≈ 34.8 µg/mL) | MIC (Mycobacterium kansasii [12]): 16 µM (≈ 4.45 µg/mL) | MIC (Mycobacterium avium [13]): 32 µM (≈ 8.91 µg/mL) | MIC (Mycobacterium kansasii [14]): 125 µM (≈ 34.8 µg/mL) | MIC (Mycobacterium avium [15]): 62.5 µM (≈ 17.4 µg/mL) | MIC (Mycobacterium kansasii [16]): 16 µM (≈ 4.45 µg/mL)

Cc1cc(NS(=O)(=O)c2ccc(NC(=O)c3cccc(Cl)c3)cc2)no1
MIC (Trichosporon asahii): 500 µM (≈ 196 µg/mL) | MIC [17]: 500 µM (≈ 196 µg/mL) | MIC (Staphylococcus aureus [1]): > 500 µM | MIC (Mycobacterium kansasii [2]): 8 µM (≈ 3.13 µg/mL) | MIC (Staphylococcus aureus [3]): > 500 µM | MIC [4]: 500 µM (≈ 196 µg/mL) | MIC (Aspergillus fumigatus): 500 µM (≈ 196 µg/mL) | MIC [5]: > 500 µM | MIC [6]: > 500 µM | MIC (Nakaseomyces glabratus): 500 µM (≈ 196 µg/mL) | MIC (Staphylococcus aureus [7]): > 500 µM | MIC (Mycobacterium kansasii [8]): 8 µM (≈ 3.13 µg/mL) | MIC (Staphylococcus aureus [9]): > 500 µM | MIC (Candida tropicalis): 500 µM (≈ 196 µg/mL) | MIC (Mycobacterium kansasii [10]): 8 µM (≈ 3.13 µg/mL) | MIC (Candida albicans): 500 µM (≈ 196 µg/mL) | MIC [11]: 500 µM (≈ 196 µg/mL) | MIC (Mycobacterium kansasii [12]): 2 µM (≈ 0.784 µg/mL) | MIC (Lichtheimia corymbifera): 500 µM (≈ 196 µg/mL) | MIC (Mycobacterium avium [13]): 500 µM (≈ 196 µg/mL) | MIC (Mycobacterium kansasii [14]): 8 µM (≈ 3.13 µg/mL) | MIC (Mycobacterium avium [15]): 500 µM (≈ 196 µg/mL) | MIC (Pichia kudriavzevii): 500 µM (≈ 196 µg/mL) | MIC (Mycobacterium kansasii [16]): 8 µM (≈ 3.13 µg/mL)

— ChEMBL document CHEMBL1955763, “Antimicrobial activity of sulfonamides containing 5-chloro-2-hydroxybenzaldehyde and 5-chloro-2-hydroxybenzoic acid scaffold” (Eur J Med Chem, 2012)
